B1: Osa-1-4 twister ribozyme (parent)
chain: CCGCCUAACACUGCCAAUGCCGGUCCCAAGCCCGGAUAAAAGUGGAGGGGGCGG

Variants of: B1
Assay: self-cleavage, relative activity (ratio to wild type); higher = more cleavage; co-transcriptional
Summary of the method: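 A DNA template was synthesised for a 54-nucleotide twister ribozyme from Oryza sativa, with 97 % wild-type base and 1 % of each other base at each of the 48 positions downstream of the cleavage site. The ribozyme cleaved itself co-transcriptionally during 2 h of in vitro transcription at 37 °C. Reverse transcription with a template-switching oligonucleotide, PCR amplification and deep sequencing followed, and cleavage status came from reads with or without upstream sequence. Relative activity is the fraction cleaved normalised to wild type.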

Variant	self-cleavage
C26G C27U	0.07
C26G C27G	0.11
C26G C27A	0.05
C26A G54C	0.05
C26A G54A	0.06
C26A G54U	0.12
C25U G51U	0.17
C25U G51A	0.51
C25U G51C	0.06
C25G C33A	0.03
C25G C33U	0.06
C25G C33G	0.04
C26A G44U	0.05
C26A G44A	0.05
C26A G44C	0.05
C26A G13U	0.02
C26A G13C	0.01
C26A G13A	0.02
C25G U12A	0.06
C25G U12G	0.04
C25G U12C	0.05
C26A G19C	0.02
C26A G19A	0.04
C26A G19U	0.03

Variant	self-cleavage
C25U C27U	0.17
C25U C27A	0.06
C25U C27G	0.06
C25G U37C	0.12
C25G U37G	0.13
C25G U37A	0.12
C26A G47C	0.02
C26A G47U	0.03
C26A G47A	0.03
C26G	0.09
C26A	0.06
C25U U43A	0.29
C25U U43G	0.17
C25U U43C	0.13
C25G G44A	0.06
C25G G44C	0.06
C25G G44U	0.05
C25G G49A	0.07
C25G G49U	0.61
C25G G49C	0.7
C26G G47C	0.04
C26G G47U	0.06
C26G G47A	0.05
C26G C9U	0.04

Variant	self-cleavage
C26G C9G	0.09
C26G C9A	0.02
C25G G51C	0.03
C25G G51A	0.07
C25G G51U	0.04
C25U U24A	0.06
C25U U24C	0.08
C25U U24G	0.04
C26A G51U	0.04
C26A G51C	0.02
C26A G51A	0.06
C26A C33U	0.04
C26A C33A	0.05
C26A C33G	0.02
C26A C31G	0.03
C26A C31U	0.06
C26A C31A	0.02
C26G G34A	0.18
C26G G34U	0.08
C26G G34C	0.08
C26A U24G	0.01
C26A U24A	0.03
C26A U24C	0.02
C25U U37C	0.95

Variant	self-cleavage
C25U U37A	0.74
C25U U37G	0.96
C26G U18A	0.09
C26G U18C	0.1
C26G U18G	0.13
C26G U12G	0.07
C26G U12A	0.07
C26G U12C	0.05
C25U C9G	0.18
C25U C9U	0.33
C25U C9A	0.23
C25U G53C	0.06
C25U G53A	0.25
C25U G53U	0.11
C25U G47C	0.06
C25U G47U	0.07
C25U G47A	0.09
C26G G53U	0.06
C26G G53C	0.03
C26G G53A	0.11
C25U G13U	0.03
C25U G13C	0.02
C25U G13A	0.07
C25U C31A	0.04

Variant	self-cleavage
C25U C31G	0.31
C25U C31U	0.13
C25G G22U	0.06
C25G G22C	0.03
C25G G22A	0.09
C25U G22C	0.07
C25U G22A	0.74
C25U G22U	0.47
C26A C27G	0.03
C26A C27A	0.05
C26A C27U	0.03
C26A U18C	0.06
C26A U18G	0.12
C26A U18A	0.05
C26G G13A	0.03
C26G G13U	0.01
C26G G13C	0.01
C25U	0.93
C26G G45C	0.03
C26G G45A	0.05
C26G G45U	0.02
C25U U12G	0.17
C25U U12C	0.09
C25U U12A	0.18

Variant	self-cleavage
C26A G48A	0.03
C26A G48U	0.7
C26A G48C	0.1
C25U C32U	0.08
C25U C32G	0.1
C25U C32A	0.06
C25G C27G	0.07
C25G C27A	0.02
C25G C27U	0.07
C25U G48U	0.04
C25U G48C	0.06
C25U G48A	0.07
C25U G49C	0.06
C25U G49A	0.77
C25U G49U	0.71
C25G G35A	0.12
C25G G35U	0.07
C25G G35C	0.05
C25G G45C	0.03
C25G G45U	0.02
C25G G45A	0.03
C26A U37G	0.07
C26A U37C	0.07
C26A U37A	0.05

Variant	self-cleavage
C26A U12G	0.04
C26A U12A	0.04
C26A U12C	0.03
C26A G34C	0.05
C26A G34U	0.04
C26A G34A	0.05
C26G G42C	0.05
C26G G42U	0.02
C26G G42A	0.08
C25U G42A	0.22
C25U G42C	0.11
C25U G42U	0.05
C26G C31G	0.05
C26G C31U	0.06
C26G C31A	0.02
C25U G19A	0.14
C25U G19C	0.04
C25U G19U	0.08
C25G G13U	0.01
C25G G13A	0.03
C25G G13C	0.01
C26G G50A	0.1
C26G G50C	0.09
C26G G50U	0.09

Variant	self-cleavage
C25G U18G	0.18
C25G U18A	0.08
C25G U18C	0.13
C25G C52G	0.12
C25G C52A	0.08
C25G C52U	0.11
C25G G42C	0.06
C25G G42A	0.09
C25G G42U	0.02
C25G U24A	0.03
C25G U24G	0.02
C25G U24C	0.03
C26G C32G	0.09
C26G C32U	0.04
C26G C32A	0.03
C25G G47U	0.03
C25G G47A	0.05
C25G G47C	0.02
C26G G23C	0.04
C26G G23A	0.08
C26G G23U	0.02
C25G G19A	0.06
C25G G19C	0.03
C25G G19U	0.04

Variant	self-cleavage
C26A G50A	0.07
C26A G50U	0.05
C26A G50C	0.05
C25U C33G	0.06
C25U C33U	0.31
C25U C33A	0.06
C25U G45U	0.05
C25U G45A	0.06
C25U G45C	0.05
C26A U43C	0.04
C26A U43G	0.04
C26A U43A	0.05
C25G G48U	0.02
C25G G48C	0.03
C25G G48A	0.04
C26G C33G	0.04
C26G C33U	0.07
C26G C33A	0.05
C25U U18A	0.75
C25U U18C	0.84
C25U U18G	0.89
C25G G53C	0.02
C25G G53U	0.06
C25G G53A	0.08

Variant	self-cleavage
C25U C52U	0.9
C25U C52G	0.8
C25U C52A	0.66
C25G G50A	0.12
C25G G50U	0.11
C25G G50C	0.09
C26G G35C	0.07
C26G G35U	0.09
C26G G35A	0.08
C25U G34U	0.77
C25U G34A	0.85
C25U G34C	0.5
C26G G54C	0.08
C26G G54A	0.08
C26G G54U	0.15
C25G U43A	0.08
C25G U43C	0.06
C25G U43G	0.04
C25U G44A	0.32
C25U G44C	0.84
C25U G44U	0.56
C26A G30A	0.01
C26A G30U	0.01
C26A G30C	0.02

Variant	self-cleavage
C26A G35U	0.04
C26A G35C	0.04
C26A G35A	0.06
C26A C52U	0.07
C26A C52A	0.08
C26A C52G	0.08
C26G G49A	0.04
C26G G49C	0.03
C26G G49U	0.04
C26G G51C	0.05
C26G G51U	0.06
C26G G51A	0.1
C26A G49C	0.02
C26A G49U	0.02
C26A G49A	0.02
C26G G22U	0.08
C26G G22A	0.15
C26G G22C	0.06
C25U G54C	0.31
C25U G54A	0.34
C25U G54U	0.56
C25U C26U	0.21
C25U C26G	0.08
C25U C26A	0.04

Variant	self-cleavage
C26A G42C	0.03
C26A G42U	0.02
C26A G42A	0.04
C26A C9U	0.03
C26A C9A	0.02
C26A C9G	0.05
C26G G30U	0.03
C26G G30A	0.06
C26G G30C	0.05
C26G U24C	0.04
C26G U24A	0.04
C26G U24G	0.02
C25G C32A	0.03
C25G C32G	0.09
C25G C32U	0.04
C26A G45C	0.02
C26A G45A	0.02
C26A G45U	0.02
C25G G30U	0.02
C25G G30C	0.02
C25G G30A	0.02
C25G G54C	0.07
C25G G54U	0.25
C25G G54A	0.11

Variant	self-cleavage
C26G C52U	0.11
C26G C52G	0.16
C26G C52A	0.12
C25U G35C	0.09
C25U G35U	0.72
C25U G35A	0.87
C26A G53A	0.06
C26A G53U	0.04
C26A G53C	0.02
C26G G48A	0.06
C26G G48C	0.74
C26G G48U	0.08
C26G G19A	0.08
C26G G19U	0.05
C26G G19C	0.04
C26A G23C	0.01
C26A G23U	0.02
C26A G23A	0.04
C25U G30C	0.03
C25U G30U	0.05
C25U G30A	0.03
C25U G50C	0.23
C25U G50A	0.87
C25U G50U	0.52

Variant	self-cleavage
C25G G23C	0.04
C25G G23U	0.04
C25G G23A	0.06
C25G C31G	0.23
C25G C31A	0.02
C25G C31U	0.05
C25G G34A	0.08
C25G G34C	0.06
C25G G34U	0.07
C26A G22C	0.02
C26A G22U	0.05
C26A G22A	0.07
C25U G23U	0.05
C25U G23A	0.11
C25U G23C	0.06
C26G U37A	0.09
C26G G44C	0.09
C26G G44A	0.09
C26G G44U	0.08
C26A C32U	0.01
C26A C32G	0.03
C26A C32A	0.05

From the RNAGym collection of RNA variant scans (doi:10.1002/anie.201605470)
